Experimental data as given in ChEMBL document CHEMBL4513216, “Probing the Open Global Health Chemical Diversity Library for Multistage-Active Starting Points for Next-Generation Antimalarials” (ACS Infect Dis, 2020).

Assay: Toxicity liver stage against HepG2, at 10uM
Type: cell-based
Set-up: test concentration 10 uM, cell line HepG2-A16-CD81EGFP
Details: human, HepG2-A16-CD81EGFP cells; read-out: INHIBITION
Procedure, shortened: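 Uninfected HepG2-A16-CD81EGFP cells, 3 × 10^3 per well, 1536-well, plated on prespotted compound at 10 μM final, parasite-free screening media added to match infected plates; puromycin 10 μM positive, DMSO 0.5% negative; run in parallel with 48 h PbLuc assay at 37 °C, 5% CO2; viability by CellTiter-Glo luminescence, normalized to controls.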

In order of falling cytotoxicity at 10 µM:
1. CC(C)c1nc(C2CCCN(c3nccc(N4CCCC4)n3)C2)no1 (stereo unspecified)  27.6%
2. O=C(c1ccc(-n2ccnn2)cc1)N(CC1CC1)c1cccnc1  22.5%
3. CC(Nc1nc2c(cnn2C)c(=O)[nH]1)c1ccc(F)cc1 (stereo unspecified)  16.6%
4. O=C(CN1CCCc2sccc2C1=O)NC1CCc2nccn2C1 (stereo unspecified)  16.1%
5. CCOc1nnc(CN2CCCC(c3nc4ccccc4[nH]3)C2)s1 (stereo unspecified)  14.6%
6. N#CCc1ccc(OCC(=O)NS(=O)(=O)c2cccs2)cc1  13.6%
7. Cc1cc(CN(C)CC2CCCCC2)no1  13.2%
8. Cc1oc(-c2nc(C#N)c(NCC(C)C)o2)cc1S(=O)(=O)N1CCCC1  13.1%
9. COc1cccc2c1N(Cc1noc(C(C)(C)C)n1)CCC2  10.9%
10. COc1ccc(CN2CC3(CCNCC3)CCC2=O)c(F)c1F  10.9%
11. CC(C(=O)N1CCCCC1)n1nc(-c2cccs2)cc(N)c1=O (stereo unspecified)  10.8%
12. CN(CC(=O)Nc1cc(-n2nnnc2C2CC2)ccc1F)C1CCC1  8.83%
13. CS(=O)(=O)Nc1ccn(Cc2cccc(Cl)c2)n1  8.66%
14. COc1cccc(C(CO)NC(=O)Cc2ccc(F)c(Br)c2)c1 (stereo unspecified)  8.44%
15. Cc1ccc(-c2noc(CCC(=O)NC(C)Cn3cccn3)n2)cc1 (stereo unspecified)  8.41%
16. Cc1nc(C)n(CCNC(=O)C2(C)CC(c3ccccc3)=NO2)n1 (stereo unspecified)  7.92%
17. COCCN(Cc1ccccc1)c1cc(C)ncn1  7.41%
18. CCN(c1ccc(C(=O)N2CCC(C)CC2)cc1)S(=O)(=O)CC  7.36%
19. CCn1cc(Cl)c(C(=O)NCCOC)n1  7.05%
20. Cc1[nH]ccc1C(=O)N1CCC2(CC1)c1nc[nH]c1CCN2S(C)(=O)=O  6.63%
21. COc1c(Br)c(CC2CC(CO)=NO2)c(OC)c2c1OCO2 (stereo unspecified)  6.36%
22. O=C(NCc1ccccn1)NC1CCCN(c2ncccn2)C1 (stereo unspecified)  6.21%
23. CCC(=O)N1CCC(Cc2nccnc2Nc2ccccn2)CC1  5.82%
24. Fc1ccc(CN2CCCC2c2cncc(-n3ccnc3)n2)cc1 (stereo unspecified)  5.82%
25. Cc1cccc(C(=O)N2CCN(S(C)(=O)=O)[C@@H](C)C2)c1Cl  5.58%
26. Cc1ncc(Cl)c(C(=O)N2CC(=O)N(C)c3ccccc32)n1  5.35%
27. N#Cc1cccc(CN2CC[C@@H]3[C@@H]2CC(=O)N3Cc2cccnc2)c1  5.2%
28. Cn1cc(C2CCCN2C(=O)Cn2ccc3ccccc32)cn1 (stereo unspecified)  5.08%
29. Cc1ccc(F)c(OC2(C(=O)O)CCN(C(=O)c3ccncc3)CC2)c1  5.03%
30. Cc1nc(CNC(C)c2cccc(N3CCCC3=O)c2)cs1 (stereo unspecified)  5.01%
31. COCCCC(=O)N(CCC(=O)O)Cc1ccc(F)c(F)c1  4.91%
32. CCn1cnnc1CNC(=O)N1CCC(Cc2cccnc2)CC1  4.38%
33. Cc1nc(C(=O)N2CCN(S(C)(=O)=O)CC2)c(-c2ccccc2Cl)s1  4.37%
34. O=C(Nc1cn[nH]c1)N1CCN(CCSc2ccccc2)CC1  4.32%
35. Cn1ncc2c1CCCN(C(=O)C1CCCC1)C2  4.13%
36. Cc1ccccc1N1CCCN(C(=O)CN2C(=O)OC[C@@H]2C(C)C)CC1  4.02%
37. COC(=O)C1=C(C)N=C2SCC(=O)N2C1c1cnn(C)c1C (stereo unspecified)  4.01%
38. CCOc1ccccc1CNC(=O)c1cnn(CC)c1C(F)(F)F  3.67%
39. Cc1ccc(-c2noc([C@@H]3C[C@H](NC(=O)NC(C)C)CN3C)n2)cc1  3.31%
40. COC(=O)c1ccc2ccn(CC3COCCO3)c(=O)c2c1 (stereo unspecified)  3.26%
41. CCn1nccc1CNc1[nH]cnc2nncc1-2  3.15%
42. CSc1ncccc1C(=O)N1C[C@@H]2CC[C@H]1CN(CC(=O)N(C)C)C2  2.9%
43. c1cc(C2CCN(c3cnccn3)CC2)ncn1  2.64%
44. O=C(C(CNCc1cccnc1)c1ccccc1)N1CCOCC1 (stereo unspecified)  2.49%
45. O=C(NCCCO)NCCc1cc(F)ccc1F  2.37%
46. CC1CCN(C)c2ccccc2N1C(=O)c1ccnc(-n2cncn2)c1 (stereo unspecified)  2.37%
47. Cc1c(-c2ccccc2)ncn1CCCNc1cccnc1  2.06%
48. CS(=O)(=O)CCn1ccc(NC(=O)Cc2c[nH]c3ccccc23)n1  2%
49. CC(C)(CNc1cn[nH]c(=O)c1Cl)c1ccc2c(c1)OCCO2  2%
50. COc1cc(N2CC[C@H](O)[C@@H]2Cc2cnn(C)c2)ncn1  1.72%
51. O=C(O)CN1CCC(c2ccccc2)C1 (stereo unspecified)  1.67%
52. O=C(Cn1cc(C(=O)O)cn1)Nc1c(Cl)cccc1Cl  1.57%
53. COc1cccc(CCNS(=O)(=O)c2ccc(NC(C)=O)cc2)c1  1.54%
54. N[C@@H]1CC[C@@H]1NC(=O)c1ccccc1OC(F)(F)C(F)F  1.5%
55. CN(C)CC1COCCN1C(=O)c1ccccc1C(=O)c1ccccc1 (stereo unspecified)  1.12%
56. Cc1c(CCC(=O)N2CCCC2c2ccnc(N(C)C)c2)cnn1C (stereo unspecified)  0.469%
57. O=C(Nc1ccccc1OC1CCOC1)c1[nH]nc2c1CCCC2 (stereo unspecified)  0.271%
58. Cc1nc(CN(C)Cc2nc(-c3ccncc3)no2)co1  -0.187%
59. Cc1ccc(S(N)(=O)=O)cc1C(=O)N1C[C@@H](CN(C)C)[C@@H](CO)C1  -0.187%
60. Cc1noc(CS(=O)(=O)c2cc(F)ccc2F)n1  -0.23%
61. CCOCC(=O)Nc1nccn1Cc1ccccc1Cl  -0.678%
62. CC(C(=O)N1CCC(c2[nH]ncc2-c2ccccc2)CC1)n1cncn1 (stereo unspecified)  -0.815%
63. CCc1nnsc1C(=O)N(C)Cc1nnc2n1CCC2  -0.862%
64. O=C(NCCN1CCCCCC1=O)NCc1ccc(Cl)s1  -1.08%
65. Cn1cccc1C(O)CNC(=O)c1ccc(F)c(F)c1 (stereo unspecified)  -1.29%
66. CCc1noc(CN2CCCC2C(=O)OCc2ccccc2)n1 (stereo unspecified)  -1.57%
67. CN(CC(=O)N1CCc2[nH]c3ccccc3c2C1)CC1OCCO1  -1.63%
68. CN(C)c1ccc(C(=O)N2C[C@@H](CN3CCCCC3)[C@@H](CO)C2)cc1  -1.72%
69. O=C(NCCNc1ccc(C(F)(F)F)cn1)c1ccoc1  -2%
70. Cc1ccc(C(=O)NC(CN2CCCC2=O)c2ccccc2)c(=O)[nH]1 (stereo unspecified)  -2.23%
71. Cc1cc(NC(=O)N2CCCC2C(=O)NC2CC2)c2ncccc2c1 (stereo unspecified)  -2.43%
72. COCc1ccccc1CNc1nnc(C)c(C)c1C#N  -2.48%
73. O=C(c1cc(Cl)ccc1OC1CCN(C2CCCC2)CC1)N1CCCO1  -2.54%
74. COCCC1(CNC(=O)Nc2ccc(-n3cccn3)cc2)CCC1  -2.75%
75. O=c1cc2c(nn1CN1CCN(c3cccc(Cl)c3)CC1)CCC2  -3.19%
76. COCCS(=O)(=O)N(Cc1cscn1)c1ccccc1  -3.3%
77. CC(C)(C(=O)N1CCCC(OCc2cccnc2)C1)n1cccc1 (stereo unspecified)  -4.06%
78. CCc1cnccc1C(=O)NC1CCN(Cc2ccccc2F)CC1  -4.35%
79. CCC[C@@H]1CN(Cc2nnc(-c3cccnc3)o2)C[C@H]1NC(C)=O  -4.89%
80. O=c1c(NCCNCCO)c(N2CCN(c3ccc(F)cc3)CC2)c1=O  -5.46%
81. Cc1csc(-c2cccc(NC(=O)N3CCOCC3)c2)n1  -6.35%
82. CCCSc1ncc(C2CC(=O)NCc3nc4ccccn4c32)cn1 (stereo unspecified)  -6.53%
83. CN(CCOc1ccc(C#N)cc1)CC1CCS(=O)(=O)C1 (stereo unspecified)  -6.94%
84. CC(CNC(=O)NCc1ccco1)CC1(C)OCCO1 (stereo unspecified)  -7.25%
85. CC1COCCN1Cc1nc(-c2cccs2)no1 (stereo unspecified)  -7.79%
86. Cc1cc(C(=O)NCc2ccc(N3CCN(C)CC3)nc2)c(C)s1  -8.74%
87. CCn1cc(CCC(=O)NCc2csc(C3CC3)n2)c(C)n1  -8.78%
88. OC(COc1ccc(F)cc1)CN1CCC(Cn2cccn2)CC1 (stereo unspecified)  -9.07%
89. Cc1ccc(CN(C)C(=O)CCNS(=O)(=O)c2cccnc2)cc1  -10.6%
90. CC(C)C(=O)Nc1ccc(Oc2ccc3c(c2)OCO3)nc1  -12.4%
91. Cc1ccc2oc(=O)n(CC(=O)N3CCC4(CC3)CN(C)C(=O)O4)c2c1  -13.8%
92. COc1cc(NC2CCCN(c3ncccn3)C2)cc(OC)c1 (stereo unspecified)  -16%
93. CC1CN(CC(=O)NCc2ccccc2)CCN1Cc1nccn1C (stereo unspecified)  -16.2%
94. CCOC(=O)N1CCN(C(=O)C2Cc3ccccc3CN2C)CC1 (stereo unspecified)  -19.2%
95. CCN(CC)C(=O)CNS(=O)(=O)c1cc(Br)ccc1F  -45.9%
96. CC(CS(C)(=O)=O)NCc1cc(Cl)ccc1F (stereo unspecified)  -46.6%
97. CCc1nc(CCn2cc(-c3nccn3C)nn2)no1  -55.3%
98. CCC1COC2(CCN(C(=O)c3ccco3)CC2)C1 (stereo unspecified)  -65.4%
99. Cc1ccc(CN2CC[C@@H](O)[C@@H]2Cc2cnn(C)c2)o1  -71%
100. COc1ccc(CN2C[C@@H]3OCCN(C)[C@@H]3C2)cc1  -74.8%
101. Cc1nnc([C@@H]2CC[C@@H]3[C@@H](CCN3S(=O)(=O)C3CC3)O2)o1  -77%
102. Cn1cc(C[C@H]2[C@H](O)CCN2Cc2ccc3c(c2)OCO3)cn1  -80.5%
103. O=C(c1cnccn1)N1CC[C@H]2[C@@H]1CCC(=O)N2c1cccnc1  -81.6%
104. O=C1[C@H]2CN(Cc3ccc(F)cc3)C[C@H]2CN1c1ccsc1  -87.8%
105. Cn1cc(C(=O)NCc2cncc3c2CCNC3)cn1  -91.6%
106. CNC(=O)N1CC[C@@H]2CN(Cc3ccccc3)S(=O)(=O)[C@@H]2CC1  -96.6%
107. CNC(=O)C1Cn2ccnc2C2(CCN(C(=O)NC3CCCC3)CC2)O1 (stereo unspecified)  -104%
108. Cc1ccc(C(=O)N2CC[C@H]3[C@@H]2CCC(=O)N3c2cccnc2)o1  -106%
109. CC1c2ncc(Cn3cccn3)n2CCN1c1ncccn1 (stereo unspecified)  -108%
110. O=C(c1ccncc1)N1CC[C@@H]2CN(C3CCOCC3)CCO[C@@H]2C1  -110%
111. Cc1cccc(CN2CCC3(CCC(CC(=O)N(C)C)CC3)CC2)n1  -113%
